SENP8 block-1 – human SENP8 protease inhibitors, primary screen, biochemical, fluorescence, Nedd8 protein substrate, uHTS | Sentrin-specific protease 8 (Homo sapiens), Q96LD8 | recombinant SENP8 | inhibition, % at 20 µM | 360,000 compounds, 0.64% hits; in the data active = inhibition mostly above about 40%, no sharp cut-off; inactive = mostly below about 27%
Target sequence (Q96LD8 whole entry, looked up): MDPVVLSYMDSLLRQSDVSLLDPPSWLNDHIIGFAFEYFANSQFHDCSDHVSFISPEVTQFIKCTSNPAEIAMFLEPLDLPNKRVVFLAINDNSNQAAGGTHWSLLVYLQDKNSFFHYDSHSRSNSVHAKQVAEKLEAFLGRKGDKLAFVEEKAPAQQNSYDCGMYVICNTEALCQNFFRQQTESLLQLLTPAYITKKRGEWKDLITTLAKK
SENP6 block – SENP6 protease inhibitors, primary screen, biochemical, luminescence, uHTS; Sentrin-specific protease 6 (Homo sapiens), Q9GZR1; inhibition, % at 10 µM; 330,000 compounds, 1.8% hits; Recombinant SENP6 catalytic domain, aminoluciferin luminescence;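 active = inhibition above about 50% at the single tested dose, limit read from the data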
Target sequence (Q9GZR1 628-1112 limits assumed): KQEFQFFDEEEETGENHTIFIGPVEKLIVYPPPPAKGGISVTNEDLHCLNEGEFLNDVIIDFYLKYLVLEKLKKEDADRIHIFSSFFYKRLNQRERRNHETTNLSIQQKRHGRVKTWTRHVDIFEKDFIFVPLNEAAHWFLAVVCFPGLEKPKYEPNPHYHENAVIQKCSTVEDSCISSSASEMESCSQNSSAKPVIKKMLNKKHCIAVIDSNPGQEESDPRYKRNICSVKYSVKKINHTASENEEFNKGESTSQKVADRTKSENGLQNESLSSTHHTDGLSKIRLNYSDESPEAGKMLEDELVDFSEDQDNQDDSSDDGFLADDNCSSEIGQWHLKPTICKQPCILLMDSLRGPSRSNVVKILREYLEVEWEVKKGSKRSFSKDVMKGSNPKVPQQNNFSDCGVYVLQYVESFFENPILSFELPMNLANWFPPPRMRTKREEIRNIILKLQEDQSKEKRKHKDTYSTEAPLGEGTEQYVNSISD
UCH37 inh – inhibitors of human UCH37 deubiquitinase, primary screen, biochemical, Ub-AMC cleavage, fluorescence. Ubiquitin carboxyl-terminal hydrolase isozyme L5 (Homo sapiens), Q9Y5K5. purified proteasome/UCH37. inhibition, % (no concentration beside the values). 330,000 compounds, 0.33% hits. AID 588478, 2011;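 active = mean inhibition over replicate wells above about 20%, limit read from the data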
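Signal – fluorescence, ex 355 nm, em 460 nm · System – Proteasome-bound UCH37 · Input – 0.15 nM proteasome as dispensed · Timing – 30 min preincubation with enzyme, 25 min cleavage at room temperature · Read-out basis – percent inhibition of cleavage signal versus uninhibited and no-proteasome wells · Medium – Tris-HCl pH 7.4 with ATP-MgCl2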
SENP1 inh – human SENP1 catalytic domain inhibitors, primary screen, biochemical, FRET, uHTS; recombinant SENP1 catalytic domain, CyPet-SUMO1-YPet FRET cleavage; inhibition, % at 10 µM; 360,000 compounds, 0.21% hits; AID 624204, 2012;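 active = inhibition at least 30% at 10 µM, raw YFP signal under a set limit, fluorescence ratio 0.5 to 1.5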
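Compound: 10 µM single point, 0.5% DMSO; Test system: hSENP1 catalytic domain, recombinant; Timing: 50 min reaction at room temperature; Technique: FRET, CFP and YFP emission; Control set: no-enzyme wells low, DMSO-plus-enzyme wells high control.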
SENP8 block-2 – SENP8 protease inhibitors, primary screen, biochemical, luminescence | Sentrin-specific protease 8 (Homo sapiens), Q96LD8 | purified SENP8, Z-RLRGG-aminoluciferin cleavage | inhibition, % at 10 µM | 330,000 compounds, 1.2% hits | AID 2540, 2010; in the data active = inhibition above about 50%
SENP7 inh – SENP7 protease inhibitors, primary screen, biochemical, luminescence, uHTS; Sentrin-specific protease 7 (Homo sapiens), Q9BQF6; recombinant SENP7, Z-RLRGG-aminoluciferin luminescence, 40 min; inhibition, % at 5 µM; 330,000 compounds, 1.5% hits;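 active = inhibition above about 50% at the single test dose, limit read from the data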
Of the large screens only hits and unclear results are named; the others gave an inactive call. The list is not random: actives were taken first. Their share in the collection is about 2.6%.

O=C(N=Nc1c(O)n(Cc2ccccc2)c2ccccc12)c1ccncc1	SENP8 block-1 42
COc1ccccc1-c1noc(-c2ccccc2)n1	SENP6 block 92, SENP8 block-2 87, SENP7 inh 93 (no result: UCH37 inh)
COc1cc(/C=C2/SC(=S)N(Cc3ccccc3)C2=O)cc(Cl)c1O	SENP8 block-1 46 (no result: SENP6 block, UCH37 inh, SENP8 block-2, SENP7 inh)
CCOC(=O)C1=C(Cc2ccc(OC)cc2)C(=O)c2ccccc2C1=O	SENP1 inh 40.3 (no result: SENP6 block, SENP8 block-2, SENP7 inh)
Cc1ccc(-c2ccc(/C=N/NC(=O)c3ccccc3O)o2)cc1	SENP6 block 58, SENP7 inh 54 (no result: SENP8 block-1, UCH37 inh, SENP1 inh)
CN(C)c1ncnc2c1NC1=C(S2)C(=NCCCC(=O)O)CC(C)(C)C1	none
N#Cc1ccsc1NC(=O)COC(=O)c1cc2ccccc2cc1O	SENP6 block 96, SENP8 block-2 89, SENP7 inh 89
CCOC(=O)c1c(C)[nH]c(C=Nc2ccc(OC)cc2)c1O	none
N#C/C(=C\c1cc([N+](=O)[O-])c(N2CCCCC2)cc1N1CCCCC1)c1nn(-c2ccccc2)c(N)c1C#N	SENP8 block-1 50
O=C(COC(=O)c1ccncc1)Nc1cccc(Cl)c1	none
COc1cc(C(c2c(C)[nH][nH]c2=O)c2c(C)[nH][nH]c2=O)ccc1OC(=O)c1cccc([N+](=O)[O-])c1	SENP8 block-1 42.3
O=C(Nc1nnc(-c2ccccn2)o1)c1ccc(Br)cc1	SENP6 block 77, SENP8 block-2 57, SENP7 inh 63
COC(C(=NO)c1ccc(Cl)cc1)c1ccccc1 (centres undefined)	none (no result: SENP8 block-1, SENP6 block, SENP1 inh, SENP8 block-2, SENP7 inh)
Cc1cc(Cl)ccc1NC(=O)c1ccc2c(c1)OCO2	none
O=C(Nc1ccc(N=Nc2ccccc2)cc1)c1ccccc1Cl	SENP8 block-1 50.6
c1ccc2[nH]c(-c3cscn3)nc2c1	none (no result: SENP6 block, SENP8 block-2, SENP7 inh)
COc1ccc(Cl)cc1Nc1nc(N)c2ccccc2n1	none
CC1=NN(c2nc(-c3ccc(C)cc3)cs2)C(=O)C1N=Nc1ccc2ccccc2c1 (centres undefined)	SENP8 block-1 55
O=C1/C(=C\c2cc(Br)cc(Br)c2O)SC(=S)N1Cc1ccccc1	SENP8 block-1 40
O=C1/C(=C\c2cccc([N+](=O)[O-])c2O)SC(=S)N1Cc1ccccc1	none (no result: SENP6 block, SENP8 block-2, SENP7 inh)
OC[C@@H]1CC[C@@H](Cc2ccc(-c3ccccc3)cc2)O1	SENP7 inh 63.0 (no result: SENP6 block, SENP8 block-2)
CCNc1ccc2noc3c2c1C(=O)c1ccccc1-3	SENP8 block-1 42.0
O=C1N[C@H](Cc2ccccc2)COC(=O)[C@@H](Cc2ccc(F)cc2)CC/C=C/C[C@H]1CC(=O)N(CCO)Cc1ccccc1	UCH37 inh 22
CCOc1cccc(C=NNC(=S)Nc2cc(S(=O)(=O)N3CCOCC3)ccc2N2CCOCC2)c1O	none (no result: SENP8 block-1, SENP6 block, SENP1 inh, SENP8 block-2, SENP7 inh)
O=C1c2cccc(NCCNCCO)c2C(=O)c2cccc(NCCNCCO)c21	SENP8 block-1 44 (no result: SENP6 block, UCH37 inh, SENP8 block-2, SENP7 inh)
CC(=NNC(=S)NCCc1ccccc1)c1ccc(O)cc1O	none (no result: SENP8 block-1, SENP6 block, SENP1 inh, SENP8 block-2, SENP7 inh)
C=CCSc1nnc(-c2ccccc2N=Cc2c(C)[nH]n(-c3ccccc3)c2=O)c(=O)[nH]1	none
Cc1cccc(-c2cc3nc(C)cc(N4CC(C)CC(C)C4)n3n2)c1 (centres undefined)	none
Cc1ccc(/C=C/C2=NN(Cc3ccccc3)C(=O)CC2)cc1	none
O=C(O)c1cc2ccc(O)cc2oc1=O	none (no result: SENP6 block, UCH37 inh, SENP8 block-2, SENP7 inh)
O=C1c2ccccc2-c2onc3ccc(NCc4ccco4)c1c23	SENP8 block-1 99.8, SENP6 block 63.9
Cc1nc(NC(=O)c2ccccc2)sc1-c1csc(Nc2ccc(Cl)cc2Cl)n1	SENP6 block 50.9, SENP7 inh 59.3 (no result: SENP8 block-1, UCH37 inh, SENP1 inh)
COc1ccc(C(C)=NOC/C(O)=C(\C#N)c2nc3ccccc3[nH]2)cc1OC	none (no result: SENP8 block-1, SENP6 block, SENP1 inh, SENP8 block-2, SENP7 inh)
Cc1cccc(C(=O)NN=CC(C)Cc2ccc3c(c2)OCO3)c1 (centres undefined)	none (no result: SENP8 block-1, SENP6 block, SENP1 inh, SENP8 block-2, SENP7 inh)
CC(=NN(c1ccccc1)c1ccccc1)c1ccc(O)cc1	none (no result: SENP8 block-1, SENP6 block, SENP1 inh, SENP8 block-2, SENP7 inh)
COc1ccc(C=NNC(=O)C(=O)N2CCCCCC2)cc1[N+](=O)[O-]	none (no result: SENP8 block-1, SENP6 block, SENP1 inh, SENP8 block-2, SENP7 inh)
O=C(NN=C1SCC(=O)N1CCc1ccccc1)c1cccs1	none (no result: SENP8 block-1, SENP6 block, SENP1 inh, SENP8 block-2, SENP7 inh)
COc1cc(/C=C2\SC(=O)N(Cc3ccc(Cl)cc3)C2=O)cc([N+](=O)[O-])c1O	UCH37 inh 22 (no result: SENP6 block, SENP8 block-2, SENP7 inh)
COc1ccc(-c2cc3nc(C)cc(N)n3n2)cc1	SENP6 block 95.7, SENP8 block-2 95.3, SENP7 inh 97.0
O=C(CSc1nc2sc3c(c2c(=O)n1-c1ccccc1)CCCC3)NN=Cc1ccc(C(=O)O)cc1	none (no result: SENP8 block-1, SENP6 block, SENP1 inh, SENP8 block-2, SENP7 inh)
COc1ccc(C=NNC(=O)c2cccc([N+](=O)[O-])c2)cc1OC(=O)c1ccccc1	none (no result: SENP8 block-1, SENP6 block, SENP1 inh, SENP8 block-2, SENP7 inh)
CC1=NN(C(=O)CSCc2ccccc2)C(O)(c2ccc(F)cc2)C1 (centres undefined)	UCH37 inh 21.8
Cc1cc(OCc2nc(-c3cccnc3)no2)c(C)cc1Br	none
CN1C(=O)/C(=C/c2cc(N=Nc3ccccc3)ccc2O)SC1=S	SENP8 block-1 39
CCOc1ccc(NC(=S)Nc2ccccc2C2CC2)cc1	none
Cc1cc(C)c2c(c1)C(=NN=c1sc3ccccc3n1C)C(=O)N2	none (no result: SENP8 block-1, SENP6 block, SENP1 inh, SENP8 block-2, SENP7 inh)
Cc1nc2ccccc2c(=O)n1N=Cc1ccc(O)cc1	none (no result: SENP8 block-1, SENP6 block, SENP1 inh, SENP8 block-2, SENP7 inh)
CCOC(=O)c1ccc(Cn2c(-c3ccccc3)nnc2-c2ccccc2)o1	none
COc1ccc2c(c1)OC/C(=C/c1cccs1)C2=O	SENP6 block 93.8, SENP8 block-2 88.8, SENP7 inh 96.1
COc1ccc(NC(=S)Nc2ccc3nc(C)c(C)nc3c2)cc1	none
COc1ccc(C=Nn2cncn2)cc1CSc1ccccn1	none (no result: SENP8 block-1, SENP6 block, SENP1 inh, SENP8 block-2, SENP7 inh)
O=C(CSc1nnc(SCc2ccccc2Cl)s1)N/N=C/c1ccc(C(=O)O)cc1	SENP6 block 93, SENP8 block-2 83 (no result: UCH37 inh)
[O-][N+]1=c2ccc(Nc3ccccc3)cc2=NC12CCCCC2	SENP8 block-1 86 (no result: SENP6 block, SENP8 block-2, SENP7 inh)
O=C(O)c1ccc(N=Nc2c(O)[nH]c3ccccc23)cc1	SENP6 block 99.3, SENP8 block-2 97.3, SENP7 inh 99.6 (no result: UCH37 inh)
Oc1ccc(C=NNc2nc(N3CCCC3)nc(N3CCCC3)n2)cc1O	none (no result: SENP8 block-1, SENP6 block, SENP1 inh, SENP8 block-2, SENP7 inh)
